Measurements from ChEMBL document CHEMBL3352181, “Novel phenyl and pyridyl substituted derivatives of isoindolines: Synthesis, antitumor activity and DNA binding features” (Eur J Med Chem, 2014).
The source made the active and inactive calls. No cut-off for these calls is given here.

What was measured:
[1] = tested on: HepG2; assay: Induction of cell cycle arrest on human HepG2 cells assessed as accumulation at G2/M phase at 25 uM after 48 hrs by propidium iodide staining based flow cytometry (reference value: 31.1 +/- 0.4%); format: functional
[2] = tested on: HepG2; assay: Induction of cell cycle arrest on human HepG2 cells assessed as accumulation at subG1 phase at 25 uM after 24 hrs by propidium iodide staining based flow cytometry (reference value: 4.8 +/- 0.6%); format: functional
Procedure, shortened: (§1)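 HepG2 or SW620 cells were seeded at 25000 per well. After 24 h they were treated, then harvested 24 or 48 h later. Attached cells were trypsinized, pooled with floating cells, PBS-washed and fixed in 70% ethanol. Cells were stained with PI 1 µg/mL plus RNase A 0.2 µg/mL, and 10 000 events were acquired by flow cytometry. Phase percentages come from DNA histograms, in duplicate, with ANOVA at p < 0.05.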

[3] = tested on: HepG2; assay: Induction of cell cycle arrest on human HepG2 cells assessed as accumulation at S phase at 25 uM after 48 hrs by propidium iodide staining based flow cytometry (reference value: 6.8 +/- 5.3%); format: functional; procedure, shortened: as §1
[4] = tested on: HepG2; assay: Induction of cell cycle arrest on human HepG2 cells assessed as accumulation at G1 phase at 10 uM after 24 hrs by propidium iodide staining based flow cytometry (reference value: 61.4 +/- 2.0%); format: functional
[5] = molecular target: T1, DNA topoisomerase 1 (Homo sapiens) (UniProt P11387); assay: Inhibition of human topoisomerase 1 assessed as topoisomerase poison activity by measuring generation of open circular DNA using supercoiled pUC19 DNA at 5 to 50 uM by agarose gel electrophoresis
T1 sequence (whole entry): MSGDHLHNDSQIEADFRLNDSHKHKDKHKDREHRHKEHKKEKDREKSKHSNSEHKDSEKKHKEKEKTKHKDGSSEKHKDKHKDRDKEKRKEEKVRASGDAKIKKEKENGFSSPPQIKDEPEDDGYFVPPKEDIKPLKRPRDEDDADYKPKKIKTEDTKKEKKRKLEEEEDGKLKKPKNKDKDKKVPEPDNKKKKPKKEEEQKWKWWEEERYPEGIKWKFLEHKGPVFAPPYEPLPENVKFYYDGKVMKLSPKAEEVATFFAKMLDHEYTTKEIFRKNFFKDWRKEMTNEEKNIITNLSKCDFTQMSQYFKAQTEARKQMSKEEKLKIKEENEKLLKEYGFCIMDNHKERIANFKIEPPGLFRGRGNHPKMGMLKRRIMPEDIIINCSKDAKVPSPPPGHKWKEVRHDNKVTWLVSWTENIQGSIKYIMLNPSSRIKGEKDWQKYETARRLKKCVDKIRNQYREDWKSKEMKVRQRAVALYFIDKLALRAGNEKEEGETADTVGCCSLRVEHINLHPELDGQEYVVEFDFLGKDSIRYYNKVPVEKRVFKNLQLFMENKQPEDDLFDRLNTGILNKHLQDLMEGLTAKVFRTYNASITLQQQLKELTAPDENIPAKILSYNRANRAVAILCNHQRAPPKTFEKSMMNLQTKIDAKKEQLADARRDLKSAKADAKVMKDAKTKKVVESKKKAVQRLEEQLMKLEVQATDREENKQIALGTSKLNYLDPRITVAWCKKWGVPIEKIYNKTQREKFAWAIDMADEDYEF
Procedure, shortened: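 Supercoiled pUC19 plasmid was incubated with human topoisomerase I and graded compound concentrations. Reactions were stopped with SDS and proteinase K. DNA forms were resolved on 1% agarose in TBE (2 h, 120 V), post-stained with ethidium bromide and photographed under UV. Poisoning was read as appearance of nicked DNA, with camptothecin as the positive control.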

[6] = tested on: HepG2; assay: Induction of cell cycle arrest on human HepG2 cells assessed as accumulation at G2/M phase at 10 uM after 24 hrs by propidium iodide staining based flow cytometry (reference value: 26.6 +/- 12.2%); format: functional
[7] = tested on: HepG2; assay: Induction of cell cycle arrest on human HepG2 cells assessed as accumulation at S phase at 10 uM after 48 hrs by propidium iodide staining based flow cytometry (reference value: 6.8 +/- 5.3%); format: functional
[8] = tested on: HepG2; assay: Induction of cell cycle arrest on human HepG2 cells assessed as accumulation at S phase at 10 uM after 24 hrs by propidium iodide staining based flow cytometry (reference value: 12.0 +/- 10.2%); format: functional
[9] = tested on: HepG2; assay: Induction of cell cycle arrest on human HepG2 cells assessed as accumulation at G2/M phase at 25 uM after 24 hrs by propidium iodide staining based flow cytometry (reference value: 26.6 +/- 12.2%); format: functional
[10] = tested on: HepG2; assay: Induction of cell cycle arrest on human HepG2 cells assessed as accumulation at G2/M phase at 10 uM after 48 hrs by propidium iodide staining based flow cytometry (reference value: 31.1 +/- 0.4%); format: functional
[11] = tested on: MCF7; assay: Antiproliferative activity against human MCF7 cells assessed as inhibition of cell proliferation after 72 hrs by MTT assay; format: functional, cell-based
Procedure, shortened: (§2)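 Cells grown as monolayers in DMEM with 10% FBS, 2 mM L-glutamine, penicillin/streptomycin, 37 °C, 5% CO2. Seeded at 5000/well on day 0. Compounds added after 24 h as five serial dilutions (0,01 to 100 µM), DMSO ≤0.1%, then 72 h. MTT read-out converted to percentage growth. IC50 by linear regression; quadruplicates in three experiments.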

[12] = tested on: HepG2; assay: Induction of cell cycle arrest on human HepG2 cells assessed as accumulation at G1 phase at 25 uM after 48 hrs by propidium iodide staining based flow cytometry (reference value: 62.1 +/- 4.9%); format: functional
[13] = tested on: HepG2; assay: Antiproliferative activity against human HepG2 cells assessed as inhibition of cell proliferation after 72 hrs by MTT assay; format: functional, cell-based; procedure, shortened: as §2
[14] = tested on: HepG2; assay: Induction of apoptosis in human HepG2 cells assessed as enlarged cells level at 25 uM after 24 hrs by Annexin V-Fluos staining based fluorescent microscopy; format: functional, cell-based
Procedure, shortened: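 Cells seeded on chamber slides at 4000 per well and treated 24 h (HepG2 at 25 or 50 µM; SW620 at 50 µM). Incubated 15 min with Annexin V-Fluos reagent plus propidium iodide, washed in PBS, and examined by fluorescence microscopy for morphology and labelling.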

[15] = tested on: HepG2; assay: Induction of cell cycle arrest on human HepG2 cells assessed as accumulation at S phase at 25 uM after 24 hrs by propidium iodide staining based flow cytometry (reference value: 12.0 +/- 10.2%); format: functional; procedure, shortened: as §1
[16] = tested on: HepG2; assay: Induction of cell cycle arrest on human HepG2 cells assessed as accumulation at G1 phase at 10 uM after 48 hrs by propidium iodide staining based flow cytometry (reference value: 62.1 +/- 4.9%); format: functional
[17] = tested on: HepG2; assay: Induction of cell cycle arrest on human HepG2 cells assessed as accumulation at G1 phase at 25 uM after 24 hrs by propidium iodide staining based flow cytometry (reference value: 61.4 +/- 2.0%); format: functional
[18] = tested on: HepG2; assay: Induction of cell cycle arrest on human HepG2 cells assessed as accumulation at subG1 phase at 10 uM after 24 hrs by propidium iodide staining based flow cytometry (reference value: 4.8 +/- 0.6%); format: functional; procedure, shortened: as §1
[19] = tested on: BJ; assay: Antiproliferative activity against human BJ cells assessed as inhibition of cell proliferation after 72 hrs by MTT assay; format: cell-based; conditions: 72 h; procedure, shortened: as §2
[20] = tested on: HepG2; assay: Induction of cell cycle arrest on human HepG2 cells assessed as accumulation at subG1 phase at 25 uM after 48 hrs by propidium iodide staining based flow cytometry (reference value: 1.9%); format: functional; procedure, shortened: as §1
[21] = tested on: HeLa; assay: Antiproliferative activity against human HeLa cells assessed as inhibition of cell proliferation after 72 hrs by MTT assay; format: functional, cell-based; procedure, shortened: as §2
[22] = tested on: HepG2; assay: Induction of cell cycle arrest on human HepG2 cells assessed as accumulation at subG1 phase at 10 uM after 48 hrs by propidium iodide staining based flow cytometry (reference value: 1.9%); format: functional; procedure, shortened: as §1
[23] = tested on: SW-620; assay: (§3) Antiproliferative activity against human SW620 cells assessed as inhibition of cell proliferation after 72 hrs by MTT assay; format: functional, cell-based; procedure, shortened: as §2
[24] = as §3; format: functional, cell-based, SW-620; conditions: Homo sapiens, SW-620, 72 h; procedure, shortened: as §2

## N#Cc1ccc(/N=C2\c3ccccc3CN2c2ccc(C#N)cc2)cc1
[1]
  Activity: 100%
[2]
  Activity: 15.7%
[3]
  Activity: 0%
[4]
  Activity: 54.1%
[5]
  inhibition: inactive
[6]
  Activity: 19.2%
[7]
  Activity: 0%
[8]
  Activity: 26.7%
[9]
  Activity: 37.3%
[10]
  Activity: 100%
[11]
  inhibition: Dose-dependent effect
[11]; Homo sapiens, MCF7, 72 h
  IC50: 46.1 µM
[12]
  Activity: 0%
[13]
  inhibition: Dose-dependent effect
[13]; HepG2, 72 h
  IC50: 4.68 µM
[14]
  Activity: Active
[15]
  Activity: 16.8%
[16]
  Activity: 0%
[17]
  Activity: 45.9%
[18]
  Activity: 13.3%
[19]; Homo sapiens, BJ
  IC50: 75.2 µM
[19]; human, bj
  inhibition (INH): Dose-dependent effect
[20]
  Activity: 5.7%
[21]
  inhibition: Dose-dependent effect
[21]; Homo sapiens, HeLa, 72 h
  IC50: 50 µM
[22]
  Activity: 5.2%
[23]
  inhibition: Dose-dependent effect
[24]
  IC50: 77.2 µM
